Reference: ChEMBL document CHEMBL1129385, “Aspartic acid conjugates of 2-(3,4-dichlorophenyl)-N-methyl-N-[(1S)-1(3-aminophenyl)-2-(1-pyrrolidi nyl) ethyl]acetamide: kappa opioid receptor agonists with limited access to the central nervous system” (J Med Chem, 1996)

Experiments:
Mus musculus [1] = experiment: Compound was evaluated for Antinociceptive potencies in mice for in vivo activity in mouse tail-flick by icv administration; format: functional; conditions: central
Mus musculus [2] = experiment: Peak time for Antinociception writhing(min) by icv administration in mice.; format: functional
[3] = target: T1, Kappa-type opioid receptor (Cavia porcellus, UniProt P41144); experiment: Compound was tested for the binding affinity and selectivity by competitive inhibition of radioligands on opioid kappa receptor in guinea pig brain membranes; format: cell membranes, Membrane
Outline: (§1)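 Competition binding in guinea pig brain membranes for κ opioid sites against 1 nM [³H]U69,593, using a modified Werling method. Ki values are arithmetic means of three experiments.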

Mus musculus [4] = experiment: Compound was evaluated for Antinociceptive potencies in mice for in vivo activity Mouse abdominal stretch assay by icv administration; format: functional; conditions: Abdomen, central
Mus musculus [5] = experiment: Peak time for Antinociception Tail-flick(min) by icv administration in mice.; format: functional
Mus musculus [6] = experiment: Compound was evaluated for Antinociceptive potencies in mice for in vivo activity in Analgesic activity in the second phase of the mouse formalin assay by iv administration; format: functional
Mus musculus [7] = experiment: Compound was evaluated for Antinociceptive potencies in mice for in vivo activity in mouse tail-flick by iv administration; format: functional
Mu-type opioid receptor = Mu-type opioid receptor (Cavia porcellus, UniProt P97266); experiment: Compound was tested for the binding affinity and selectivity by competitive inhibition of radioligands on opioid Mu receptor in guinea pig brain membranes; format: cell membranes, Membrane
Outline: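 Competition binding in guinea pig brain membranes for μ opioid sites against 2 nM [³H]DAMGO, using a modified Werling method. Ki values are arithmetic means of three experiments.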

Cavia porcellus = species on record: Cavia porcellus; experiment: Compound was tested for their agoinst potencies on the electrically stimulated Guinea pig ileal longitudinal muscle preparation.; format: functional; conditions: Muscle tissue
Mus musculus [8] = experiment: Peak time for Antinociception writhing(min) by iv administration in mice.; format: functional
Mus musculus [9] = species on record: Mus musculus; experiment: Compound was tested for their agoinst potencies on the electrically stimulated mouse vas deferens.; format: functional
Mus musculus [10] = experiment: Peak time for Antinociception Tail-flick(min) by iv administration in mice.; format: functional
[11] = target: T1, Kappa-type opioid receptor; experiment: Compound was tested for the binding affinity and selectivity by competitive inhibition of radioligands on Opioid receptor kappa 1 in guinea pig brain membranes; format: cell membranes, Membrane; outline: as §1

CN(C(=O)Cc1ccc(Cl)c(Cl)c1)[C@H](CN1CCCC1)c1cccc(NC(=O)[C@@H](N)CC(=O)O)c1
ED50 (Mus musculus [1]): 0.335 µmol/kg | Time (Mus musculus [2]): 10 min | Ki [3]: 0.34 nM | ED50 (Mus musculus [4]): 0.0068 µmol/kg | Time (Mus musculus [5]): 30 min | ED50 (Mus musculus [6]): 0.01 µmol/kg | ED50 (Mus musculus [7]): 0.85 µmol/kg | Ki (Mu-type opioid receptor): 462 nM | IC50 (Cavia porcellus): 0.84 nM | Time (Mus musculus [8]): 10 min | IC50 (Mus musculus [9]): 2.49 nM | Time (Mus musculus [10]): 20 min

CN(C(=O)Cc1ccc(Cl)c(Cl)c1)[C@H](CN1CCCC1)c1cccc(NC(=O)[C@H](N)CC(=O)O)c1
Time (Mus musculus [2]): 10 min | ED50 (Mus musculus [4]): 0.046 µmol/kg | ED50 (Mus musculus [6]): 1.05 µmol/kg | Ki (Mu-type opioid receptor): 280 nM | IC50 (Cavia porcellus): 4.59 nM | Time (Mus musculus [8]): 10 min | IC50 (Mus musculus [9]): 4.06 nM | Ki [11]: 1.2 nM

CN(C(=O)Cc1ccc(Cl)c(Cl)c1)[C@H](CN1CCCC1)c1cccc(NC(=O)C[C@H](N)C(=O)O)c1
ED50 (Mus musculus [1]): 0.502 µmol/kg | Time (Mus musculus [2]): 30 min | ED50 (Mus musculus [4]): 0.011 µmol/kg | Time (Mus musculus [5]): 30 min | ED50 (Mus musculus [7]): 5.12 µmol/kg | IC50 (Cavia porcellus): 0.55 nM | Time (Mus musculus [8]): 10 min | IC50 (Mus musculus [9]): 6.36 nM | Time (Mus musculus [10]): 30 min
